Assay outcomes deposited in PubChem BioAssay by Johns Hopkins Ion Channel Center.
KCNQ1 pot: potentiators or activators of human KCNQ1 potassium channel; CHO-K1 KCNQ1, thallium flux FluxOR fluorescence; hits give high values; B-score at 10 µM; 0.35% of 310,000 active; AID 2648;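 active = fluorescence ratio B-score, a plate-corrected score, at least three library SD, with initial intensity B-score within 5 SD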
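Assay system: stable KCNQ1 CHO-K1 line; medium: assay buffer, equal DMSO in all wells; timing: 90 min dye loading and 20 min compound exposure, both at room temperature; technique: kinetic FluxOR thallium fluorescence, 10-s 1-Hz baseline, 110-s post-stimulus read; read-out basis: B score of baseline-normalized fluorescence ratio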
KCNK9 block: inhibitors of human KCNK9 two-pore domain potassium channel; HEK293 KCNK9, FluxOR thallium flux fluorescence; hits give low values; B-score at 10 µM; 1.2% of 310,000 active; Q9NPC2;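 active = ratio B-score over 3 SD below the library mean, with starting fluorescence within 5 SD of its mean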;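 also: negative B-score means less thallium flux so channel inhibition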
hERG rescue: compounds protecting human hERG from proarrhythmic drug block; 0.51% of 310,000 active; CHO-hERG, FluxOR thallium flux, dofetilide IC70 present; Q12809; activation (rescue from dofetilide block), less the hit threshold, % at 10 µM; AID 1511;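 active = activation above the mean of controls blocked by dofetilide plus 5 SD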;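 also: thallium influx through hERG after potassium depolarization seen as dye fluorescence rise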
Kir21 inh: Kir2.1 (mouse) channel inhibition. HEK293-Kir2.1, FluxOR thallium flux fluorescence; hits give low values. B-score at 10 µM. 0.85% of 310,000 active. AID 1672;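 active = fluorescence ratio B-score at or below minus 3 SD of library scores, with starting-brightness B-score within 2 SD, cut at about -4.2 in these data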;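 also: channel flux triggered by added potassium and thallium sulfate stimulus; B-score of peak minus minimum fluorescence over baseline after thallium stimulus; more negative B-score means stronger Kir2.1 block with less thallium influx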
KCNQ1 inh: inhibitors of human KCNQ1 potassium channel; B-score at 10 µM; CHO-K1 KCNQ1, FluxOR thallium flux fluorescence; hits give high values; 1.3% of 310,000 active;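 active = compounds whose thallium flux B-score, printed positive for inhibition, exceeds three library SD while starting fluorescence stays within three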;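 also: channel opened by potassium depolarization with thallium stimulus after 20 min compound exposure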
KCNK3 inh: human KCNK3 channel inhibition, primary screen | B-score at 10 µM | CHO-KCNK3 thallium flux, FluxOR fluorescence; hits give low values | 0.84% of 340,000 active | O14649;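 active = B-score under library mean minus 4 SD, starting fluorescence ratio at most library mean plus 5 SD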;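 also: more negative B-score means stronger inhibition of thallium flux through KCNK3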
KCNQ1 block val: reconfirmed blocker of the human KCNQ1 potassium channel | shares compounds with KCNQ1 inh | KCNQ1 cell line, FluxOR thallium flux fluorescence | inhibition, % at 10 µM | 93% of 1,600 active | AID 588353;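 active = primary screen active, with duplicate mean exceeding buffer control mean plus 3 SD of buffer wells, cut at about 28% in these data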;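 also: 0% = buffer control ratio and 100% = XE991 inhibitor control ratio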
CHO KCNQ1 ctr: KCNQ1 inhibitor counter-screen hit in parental CHO cells; 21% of 1,600 active; parental CHO-K1, FluxOR thallium flux fluorescence ratio; hits give low values; zero means no signal rise above baseline; shares compounds with KCNQ1 inh; AID 588366; fluorescence ratio (Tl flux) at 10 µM;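 active = mean of duplicate thallium-flux fluorescence ratios in parental host cells more than 5 SD below the buffer control mean, cut at about 0.38 in these data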;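 also: ratio is peak minus minimum fluorescence divided by baseline fluorescence; actives read low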
KCNQ1 ephys val: blocks human KCNQ1 current in automated patch clamp; shares compounds with KCNQ1 inh; KCNQ1-CHO cells; calls only at 10 µM; 20% of 490 active; AID 624120;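 active = KCNQ1 current drop exceeding 3 SD of negative control wells, seen in both duplicate runs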;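 also: steady state current during a 2 s step from -80 to +40 mV; negative values mean current inhibition and positive values mean potentiation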
KCNQ2 inh: rat KCNQ2 inhibition in KCNQ1 inhibitor specificity screen | KCNQ2 cells, FluxOR thallium flux fluorescence | inhibition, % at 10 µM | AID 651746 | shares compounds with KCNQ1 inh | 71% of 1,600 active;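 active = mean percent inhibition of the KCNQ2 thallium signal more than 5 SD above the buffer-only control wells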;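 also: KCNQ2 expressed in CHO cells; 0% = buffer control wells and 100% = XE-991 inhibitor control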
KCNQ1 KCNE1 spec: selectivity of KCNQ1 inhibitors: inhibition of human KCNQ1/KCNE1 channel; KCNQ1/KCNE1 cells, FluxOR thallium flux fluorescence; 77% of 1,600 active; AID 652147; shares compounds with KCNQ1 inh; inhibition, % at 10 µM;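 active = mean percent inhibition of duplicate wells above the buffer-only control mean plus 3 SD of those controls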;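 also: 0% = buffer only wells and 100% = XE-991 inhibitor control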
Target sequence (P51787 whole entry, looked up): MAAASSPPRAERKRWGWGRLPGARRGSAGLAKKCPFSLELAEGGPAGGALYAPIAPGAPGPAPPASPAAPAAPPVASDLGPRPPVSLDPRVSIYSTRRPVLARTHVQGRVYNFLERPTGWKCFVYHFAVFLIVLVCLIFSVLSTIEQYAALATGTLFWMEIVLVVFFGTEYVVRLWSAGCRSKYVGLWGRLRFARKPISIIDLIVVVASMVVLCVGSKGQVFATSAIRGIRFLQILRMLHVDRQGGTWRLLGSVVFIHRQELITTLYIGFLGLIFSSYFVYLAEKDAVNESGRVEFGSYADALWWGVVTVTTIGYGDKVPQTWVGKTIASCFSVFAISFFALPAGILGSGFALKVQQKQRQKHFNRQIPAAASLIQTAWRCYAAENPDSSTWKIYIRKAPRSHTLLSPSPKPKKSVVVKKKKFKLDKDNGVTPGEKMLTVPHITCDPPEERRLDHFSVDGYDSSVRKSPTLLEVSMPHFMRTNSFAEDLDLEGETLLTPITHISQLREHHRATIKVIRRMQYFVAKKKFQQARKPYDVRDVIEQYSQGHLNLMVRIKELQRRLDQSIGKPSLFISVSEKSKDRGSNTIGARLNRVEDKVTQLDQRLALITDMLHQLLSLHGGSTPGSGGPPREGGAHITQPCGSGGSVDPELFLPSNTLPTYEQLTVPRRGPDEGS
* marks the source's active call; other numbers are inactive results; i = inactive; nt = not tested or not shown; + = active, no number. Most compounds without a hit are left out; they make up all but 3.7% or so of the library.

SMILES	KCNQ1 pot	KCNK9 block	hERG rescue	Kir21 inh	KCNQ1 inh	KCNK3 inh	KCNQ1 block val	CHO KCNQ1 ctr	KCNQ2 inh	KCNQ1 KCNE1 spec	others
CCCn1c2c(c(O)c(C(=O)Nc3ccc(OC)cc3)c1=O)CCCC2	i	i	-8	0.11	7*	i	94*	0.44	78%*	104%*	KCNQ1 ephys val=i
Clc1ccc(-c2csc(N3CCCCCC3)n2)cc1	i	i	-2	-0.94	8*	i	123*	0.51	81%*	140%*	KCNQ1 ephys val=i
Cc1cc(NC(=O)CN(C)S(=O)(=O)c2cccc(Cl)c2)no1	i	i	-1	-0.53	i	i	nt	nt	nt	nt
CC(C(=O)N1CCc2ccccc21)n1cnc2c1c(=O)n(C)c(=O)n2C (stereo not given)	nt	nt	nt	nt	nt	i	nt	nt	nt	nt
C=CCN(Cc1cccs1)C(=O)CN1CCN(S(=O)(=O)c2ccc3c(c2)OCCCO3)CC1	nt	nt	nt	nt	nt	i	nt	nt	nt	nt
O=C(Cn1c(CO)nc2ccccc21)NCCc1ccc(F)cc1	i	i	-8	0.63	i	i	nt	nt	nt	nt
CC1(C)CC2CC(C)(CN2S(=O)(=O)c2ccccc2[N+](=O)[O-])C1 (stereo not given)	nt	nt	nt	nt	nt	i	nt	nt	nt	nt
COc1ccc(Nc2nc(N3CCCC3)nc3ccccc23)c(OC)c1	i	i	-20	-0.25	7*	i	112*	0.38	81%*	137%*
CC(=O)c1ccc(NC(=S)Nc2ccc(Br)c(Cl)c2)cc1	i	i	-29	-0.45	6*	i	61*	0.45	i	i
Brc1ccc(COc2ncnc3ccccc23)cc1	i	i	-9	0.68	9*	i	0	0.44	68%*	42%*
CCN(Cc1ccc(OC)c(F)c1)C(=O)CCl	i	i	-14	0.17	i	i	nt	nt	nt	nt
S=C(NCCSCc1ccccc1Cl)Nc1ccccc1	i	i	-10	-0.08	10*	i	106*	0.43	87%*	58%*	KCNQ1 ephys val=i
Cc1nc(C)c(C(=O)N2CCCC(C(=O)c3ccc(Cl)cc3C)C2)s1 (stereo not given)	i	i	-6	-2.8	i	i	nt	nt	nt	nt
O=C1c2ccccc2CC1(Cc1ccccc1)Cc1ccccc1	i	i	-10	0.11	9*	i	124*	0.33*	114%*	164%*
COc1c(C(=O)Nc2nccs2)ccc2ccccc12	i	i	-13	0.72	i	i	nt	nt	nt	nt
COc1ccc(CCn2c(C)nc3c(c(=O)c4ccccc4n3C)c2=O)cc1	i	i	-3	-1.2	i	i	nt	nt	nt	nt
COc1ccc(-c2sc(Nc3ccccc3)n[n+]2-c2ccc(F)cc2)c(C)c1C	i	i	-37	-3	16*	i	128*	0.39	99%*	134%*	KCNQ1 ephys val=+
Cc1c(C(=O)O)cccc1-c1ccc(/C=N/n2cnnc2)o1	i	i	-8	-0.02	i	i	nt	nt	nt	nt
O=S(=O)(Nc1nc2ccccc2nc1Cl)c1cccc(C(F)(F)F)c1	i	i	-11	-0.88	7*	i	42*	0.43	63%*	34%*
S=C(NCc1ccncc1)Nc1cc(Cl)cc(Cl)c1	i	i	-14	0.24	i	i	nt	nt	nt	nt
CNC(=S)N/N=C/C1=CCC2CC1C2(C)C (stereo not given)	i	i	1	-0.52	i	i	nt	nt	nt	nt
COC(=O)C(Cc1ccc(O)cc1)NC(=O)C12CC3CC(CC(C3)C1)C2 (stereo not given)	i	i	-16	1.1	14*	i	44*	0.46	i	i
O=C(c1cccc(N2C(=O)C3C4C=CC(C4)C3C2=O)c1)N1CCCc2ccccc21 (stereo not given)	i	i	-4	-0.56	10*	i	0	0.48	i	46%*
Cc1ccc(NC(=S)Nc2ccc(Br)cc2)cc1	i	i	-4	-0.39	7*	i	48*	0.5	i	i
COc1cc(C)c(Cl)cc1S(=O)(=O)N1CCSC1	i	i	-4	1.3	i	i	nt	nt	nt	nt
SMILES	KCNQ1 pot	KCNK9 block	hERG rescue	Kir21 inh	KCNQ1 inh	KCNK3 inh	KCNQ1 block val	CHO KCNQ1 ctr	KCNQ2 inh	KCNQ1 KCNE1 spec	others
Clc1ccc(OCCOCCN2CCCCC2)c(Br)c1	i	i	-14	-2.1	i	i	nt	nt	nt	nt
Cc1cc(C(=O)OCC(=O)NCCCN2CCCC2=O)c2ccccc2n1	i	i	-9	0.04	11*	i	0	0.51	i	73%*
Cn1c2c(c3ccccc31)CCN(CCCCN1CCN(c3ccccc3)CC1)C2=O	nt	nt	nt	nt	nt	i	nt	nt	nt	nt
COc1cccc(/C(C)=N/Nc2ccc(S(=O)(=O)N3CCCCC3)cn2)c1	nt	nt	nt	nt	nt	i	nt	nt	nt	nt
O=C(CNC(=O)c1ccco1)NNC(=O)c1n[nH]c(=O)c2ccccc12	nt	nt	nt	nt	nt	i	nt	nt	nt	nt
Cc1cccc(N2CCN(C(=O)c3noc4c3COc3ccc(C)cc3-4)CC2C)c1 (stereo not given)	i	i	-15	0.28	10*	i	88*	0.5	98%*	112%*
CC(=O)NC12CC3CC(C1)CC(C(=O)Nc1nc4ccc(F)cc4s1)(C3)C2	i	i	-20	1.3	7*	i	92*	0.49	65%*	85%*	KCNQ1 ephys val=+
Fc1ccc(F)c(NC(=S)NCCc2ccccc2)c1	i	i	-5	-0.82	7*	i	53*	0.56	81%*	71%*
Cc1cc(NC2CCCCC2)nc2ccccc12	i	i	-19	-0.68	6*	i	58*	0.45	59%*	49%*
O=C1C=C(Nc2ccc(Cl)cc2Cl)CC(c2ccco2)C1 (stereo not given)	i	i	-7	-0.16	i	i	nt	nt	nt	nt
COc1ccccc1NC(=O)N1CCCC1C(=O)Nc1ccc2c(c1)OCO2 (stereo not given)	i	i	-14	-0.68	i	i	nt	nt	nt	nt
